≈ marks a conversion by molar mass, not a printed value.
Tests used:
[1] = system: Mus musculus; assay: Antihyperalgesic activity in Swiss albino mouse assessed as reduction in carrageenan-induced inflammation at 20 mg/kg, po after 120 mins relative to control; format: functional; set-up: scale not given: the % may be the effect or the level left
[2] = Metabolic stability in Sprague-Dawley rat plasma assessed as compound remaining after 30 mins by LC-MS/MS analysis; format: ADME, cell-free; settings: read-out: Stability
How it was run: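 Compound (12 µL of 1 mM DMSO solution into 588 µL medium) incubated in PBS pH 7.4, pepsin-free SGF pH 1.5, or EDTA rat plasma. Aliquots taken at 0, 30, 60, 120 min and quenched with ice-cold acetonitrile containing internal standard; parent remaining as percent.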

[3] = Solubility of the compound in simulated gastric fluid at pH 1.5 after 90 mins by HPLC analysis; format: ADME
How it was run: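 DMSO stock (20 mM) diluted 2 µL into 198 µL PBS 0.01 M pH 7.4 or pepsin-free SGF 0.05 M pH 1.5, duplicate wells, shaken 90 min at 300 rpm. Filtrates analysed by HPLC with photodiode-array detection against seven-point standards (1–200 µM).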

[4] = system: Thoracic aorta; assay: Ex vivo vasorelaxant activity in Wistar rat endothelium thoracic aortic ring assessed as reduction of KCl-induced contraction; format: functional, tissue-based
How it was run: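 Endothelium-denuded thoracic aortic rings from male Wistar rats (250–350 g) in oxygenated Tyrode-type buffer at 37 °C, isometric tension recording. Rings precontracted with 30 mM KCl, then 3-fold increasing compound concentrations (1 nM–10 µM) added, also with 1 µM ODQ preincubated. Emax as % of KCl tone; pIC50; mean ± SE of 6–10 experiments.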

[5] = Stability of the compound in simulated gastric fluid assessed as compound remaining at pH 1.5 after 30 mins by LC-MS/MS analysis; format: physicochemical; settings: read-out: Stability
How it was run: (§1)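 1 mM DMSO stock added to 0.01 M PBS (pH 7.4) or 0.05 M simulated gastric fluid without pepsin (pH 1.5 with HCl); incubated in hybridisation oven; aliquots at 0, 30, 60, 120 min quenched with ice-cold acetonitrile containing internal standard; parent remaining (%) measured.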

[6] = system: Mus musculus; assay: Antihyperalgesic activity in Swiss albino mouse assessed as reduction in carrageenan-induced inflammation at 20 mg/kg, po after 90 mins relative to control; format: functional; set-up: scale not given: the % may be the effect or the level left
[7] = system: Mus musculus; assay: Antihyperalgesic activity in Swiss albino mouse assessed as reduction in carrageenan-induced inflammation at 20 mg/kg, po after 60 mins relative to control; format: functional; set-up: scale not given: the % may be the effect or the level left
[8] = system: Plasma; assay: Metabolic stability in Wistar rat plasma at 10 mg/kg, iv up to 6 hrs by LC-MS/MS analysis; format: ADME, organism-based; set-up: dose 10 mg/kg, route intravenous; settings: in vivo
[9] = Stability of the compound in simulated gastric fluid assessed as compound remaining at pH 1.5 after 120 mins by LC-MS/MS analysis; format: physicochemical; settings: read-out: Stability; how it was run: as §1
[10] = system: Liver; assay: Induction of nitric oxide production in Wistar rat liver homogenate assessed as nitrite level at 1 mM after 1 to 150 mins; format: functional, tissue-based
[11] = system: Rattus norvegicus; assay: Volume of distribution at steady state in Wistar rat at 10 mg/kg, iv by LC-MS/MS analysis; format: ADME, organism-based; set-up: dose 10 mg/kg, route intravenous; settings: in vivo
[12] = system: Rattus norvegicus; assay: Drug metabolism in Wistar rat plasma assessed as 2-(1-(4-fluorophenyl)-2-methyl-5-(4-(methylsulfonyl)phenyl)-1H-pyrrol-3-yl)-N-(2-hydroxyethyl)acetamide metabolite at 10 mg/kg, po up to 6 hrs by LC-MS/MS analysis; format: ADME, organism-based; set-up: dose 10 mg/kg, route oral; settings: in vivo
How it was run: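 Male Han Wistar rats, three per route, single 10 mg/kg/5 mL dose iv or po in 5% DMSO, 5% Cremophor EL, 0.1% Tween 80 in 150 mM phosphate buffer pH 7. Jugular-vein blood sampled, plasma methanol-precipitated, parent and hydroxy metabolite quantified by LC–MS/MS in positive ESI MRM mode (LLOQ 1–15 ng/mL).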

[13] = system: Mus musculus; assay: Antihyperalgesic activity in Swiss albino mouse assessed as reduction in carrageenan-induced inflammation at 40 mg/kg, po after 90 mins relative to control; format: functional; set-up: scale not given: the % may be the effect or the level left
[14] = biological target: T1, Prostaglandin G/H synthase 1 (Mus musculus) (UniProt P22437); assay: Inhibition of COX-1 in mouse J774 cells using arachidonic acid as substrate assessed as inhibition of prostaglandin E2 production at 10 uM preincubated for 15 mins followed by substrate addition measured after 30 mins by RIA; format: cell-based
T1 sequence (whole entry): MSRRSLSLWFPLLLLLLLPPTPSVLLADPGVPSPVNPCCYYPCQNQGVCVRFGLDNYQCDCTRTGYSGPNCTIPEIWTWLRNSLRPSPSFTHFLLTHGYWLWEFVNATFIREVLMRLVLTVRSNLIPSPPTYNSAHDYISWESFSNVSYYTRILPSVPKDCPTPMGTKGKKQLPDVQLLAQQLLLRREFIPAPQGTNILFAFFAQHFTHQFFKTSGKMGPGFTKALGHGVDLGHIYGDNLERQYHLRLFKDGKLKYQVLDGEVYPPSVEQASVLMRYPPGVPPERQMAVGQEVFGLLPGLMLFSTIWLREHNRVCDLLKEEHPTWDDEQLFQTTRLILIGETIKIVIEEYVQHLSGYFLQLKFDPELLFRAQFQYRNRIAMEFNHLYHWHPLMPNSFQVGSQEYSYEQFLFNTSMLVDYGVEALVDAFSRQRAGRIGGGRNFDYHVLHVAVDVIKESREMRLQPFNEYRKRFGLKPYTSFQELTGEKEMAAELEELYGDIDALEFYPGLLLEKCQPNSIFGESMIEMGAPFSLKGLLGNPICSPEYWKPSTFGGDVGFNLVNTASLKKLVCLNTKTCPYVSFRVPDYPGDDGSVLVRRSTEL
How it was run: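 J774 murine macrophages pretreated 15 min with compound (10 µM; lower concentrations 0.01–1 µM where needed), then incubated 30 min at 37 °C with 15 µM arachidonic acid; supernatant PGE2 measured by RIA. Triplicate wells, mean of three experiments of percent inhibition versus control; IC50 by sigmoidal fit.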

`Cc1c(CC(=O)NCCO[N+](=O)[O-])cc(-c2ccc(S(C)(=O)=O)cc2)n1-c1ccc(F)cc1` showed an Activity [1] of 0%, a remaining at 0.5 h [2] of 100% and a solubility at 1.5 h [3] of 147 µM (≈ 69.9 µg/mL). The IC50 [4] was 4.9 µM, the remaining at 0.5 h [5] was 100% and the Activity [6] was 20%. For the same compound, the Activity [7] was 30%, the Stability [8] was “Stable” and the remaining at 2 h [9] was 100%. For the same compound, the Activity [10] was 27 µM, the Vdss [11] was 367 mL and the Drug metabolism [12] was “Active”. For the same compound, the Activity [13] was 29% and the inhibition [14] was 9%.
